Source: publication PMC3783524 (ACS chemical biology, 2013)
“And” between values parts separate entries of the source, which are not always exact repeats. Equal values may be shown once.

What was measured:
DnaK-DnaJ [1] = molecular target: T1, DnaK-DnaJ (Escherichia coli, UniProt P0A6Y8); assay: DnaJ-stimulated ATPase activity of DnaK; type: biochemical; conditions: result in words
Method in brief: (§1)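 Purified E. coli DnaK, DnaJ and GrpE (His-tagged, tag removed by TEV) and the synthetic NRLLLTG peptide. DnaK at 0.6 μM unless noted, with co-chaperone at stated levels, in 100 mM Tris-HCl, 20 mM KCl, 6 mM MgCl2, pH 7.4. Test compound added from DMSO stock. Phosphate release read by malachite green adaptation (absorbance 620 nm). Michaelis-Menten fit. Triplicates, three independent experiments.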

DnaK-GrpE [2] = molecular target: T2, DnaK-GrpE (Escherichia coli, UniProt P0A6Y8); assay: GrpE-stimulated ATPase activity of DnaK; type: biochemical; conditions: for Inhibition of the DnaK-GrpE combination (ATPase): result in words
T2 sequence (P09372 whole entry): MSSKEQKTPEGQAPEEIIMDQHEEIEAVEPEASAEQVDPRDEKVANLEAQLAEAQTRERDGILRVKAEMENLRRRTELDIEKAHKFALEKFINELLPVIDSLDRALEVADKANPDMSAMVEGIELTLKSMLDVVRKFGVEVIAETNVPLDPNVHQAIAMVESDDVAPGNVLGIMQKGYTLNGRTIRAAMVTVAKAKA
T2 sequence (P0A6Y8 whole entry): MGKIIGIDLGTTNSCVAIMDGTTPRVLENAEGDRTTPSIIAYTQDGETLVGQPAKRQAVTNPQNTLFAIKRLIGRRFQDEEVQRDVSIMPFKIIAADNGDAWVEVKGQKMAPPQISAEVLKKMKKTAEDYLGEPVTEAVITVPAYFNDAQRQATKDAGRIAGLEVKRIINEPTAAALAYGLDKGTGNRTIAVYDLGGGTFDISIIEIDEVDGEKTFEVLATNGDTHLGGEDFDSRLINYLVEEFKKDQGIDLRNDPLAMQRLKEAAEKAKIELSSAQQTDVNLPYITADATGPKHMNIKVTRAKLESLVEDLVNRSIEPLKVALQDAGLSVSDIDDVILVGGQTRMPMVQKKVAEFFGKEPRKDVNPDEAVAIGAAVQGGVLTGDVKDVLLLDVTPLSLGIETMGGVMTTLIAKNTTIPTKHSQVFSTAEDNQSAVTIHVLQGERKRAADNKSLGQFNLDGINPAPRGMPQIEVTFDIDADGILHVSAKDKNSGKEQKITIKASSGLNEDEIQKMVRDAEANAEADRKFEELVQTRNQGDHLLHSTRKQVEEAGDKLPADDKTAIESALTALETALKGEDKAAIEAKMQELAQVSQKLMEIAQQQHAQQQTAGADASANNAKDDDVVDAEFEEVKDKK
Method in brief: as §1

Solubility = type: physicochemical; conditions: result in words
DnaK [3] = molecular target: T3, DnaK (Escherichia coli, UniProt P0A6Y8); assay: Intrinsic ATPase activity of DnaK alone; type: biochemical; conditions: result in words
T3 sequence (P0A6Y8 whole entry): as above
Method in brief: as §1

DnaK-peptide = DnaK-peptide (Escherichia coli, UniProt P0A6Y8); assay: Peptide substrate; type: biochemical; conditions: NRLLLTG peptide; result in words
Chain of DnaK-peptide (P0A6Y8 whole entry): as above
Method in brief: as §1

DnaK [4] = molecular target: T3, DnaK; assay: Fluorescence polarization, binding of FITC-HLA peptide to DnaK; conditions: FP assay; result in words
DnaK [5] = molecular target: T3, DnaK; assay: Fluorescence polarization, binding of FAM-ATP to DnaK; conditions: for Competition with FAM-ATP for binding to DnaK: FP assay, result in words
DnaK-GrpE [6] = molecular target: T2, DnaK-GrpE; assay: Fluorescence-quenching assay, physical interaction between DnaK and GrpE; type: binding; conditions: result in words
DnaJ = DnaJ (Escherichia coli, UniProt P08622); assay: Isothermal calorimetry, binding to DnaJ
Chain of DnaJ (P08622 whole entry): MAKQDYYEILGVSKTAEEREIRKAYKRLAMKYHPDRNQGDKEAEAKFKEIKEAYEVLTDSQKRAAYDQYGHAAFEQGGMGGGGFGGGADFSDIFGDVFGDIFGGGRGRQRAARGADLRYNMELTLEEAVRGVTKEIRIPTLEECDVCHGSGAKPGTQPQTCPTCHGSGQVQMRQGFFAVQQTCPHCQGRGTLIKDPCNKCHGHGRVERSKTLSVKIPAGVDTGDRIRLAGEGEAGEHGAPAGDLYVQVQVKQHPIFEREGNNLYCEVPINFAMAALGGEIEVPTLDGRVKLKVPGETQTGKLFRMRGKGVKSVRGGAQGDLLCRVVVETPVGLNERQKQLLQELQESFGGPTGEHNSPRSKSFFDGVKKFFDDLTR

GrpE = GrpE (Escherichia coli, UniProt P09372); assay: Isothermal calorimetry, binding to GrpE
Chain of GrpE (P09372 whole entry): as the sequence (P09372 whole entry) above

DnaK R56A = DnaK R56A (Escherichia coli, UniProt P0A6Y8, R56A); assay: GrpE-stimulation of DnaK mutant R56A, ATPase assay; type: biochemical; conditions: result in words
Chain of DnaK R56A (P0A6Y8 whole entry R56A): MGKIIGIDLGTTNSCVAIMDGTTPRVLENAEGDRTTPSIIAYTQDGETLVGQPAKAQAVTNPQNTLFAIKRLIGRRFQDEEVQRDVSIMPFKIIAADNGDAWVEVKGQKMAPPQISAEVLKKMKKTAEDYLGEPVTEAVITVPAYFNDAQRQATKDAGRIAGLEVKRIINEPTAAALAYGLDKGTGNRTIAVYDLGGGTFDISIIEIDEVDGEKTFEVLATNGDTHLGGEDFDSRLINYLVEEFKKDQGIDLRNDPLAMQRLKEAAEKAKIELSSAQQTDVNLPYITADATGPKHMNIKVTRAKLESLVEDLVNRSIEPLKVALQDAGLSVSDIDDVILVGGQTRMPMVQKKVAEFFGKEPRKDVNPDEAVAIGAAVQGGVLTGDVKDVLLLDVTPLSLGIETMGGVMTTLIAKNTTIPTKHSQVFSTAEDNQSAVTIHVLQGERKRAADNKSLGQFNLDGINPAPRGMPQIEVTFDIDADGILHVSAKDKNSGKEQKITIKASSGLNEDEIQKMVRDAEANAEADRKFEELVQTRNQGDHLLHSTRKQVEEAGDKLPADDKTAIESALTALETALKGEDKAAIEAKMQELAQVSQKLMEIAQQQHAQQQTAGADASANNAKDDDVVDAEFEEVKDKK
Chain of DnaK R56A (P09372 whole entry, further chain): as the sequence (P09372 whole entry) above

DnaK M89A = DnaK M89A (Escherichia coli, UniProt P0A6Y8, M89A); assay: GrpE-stimulation of DnaK mutant M89A, ATPase assay; type: biochemical; conditions: result in words
Chain of DnaK M89A (P09372 whole entry): as above
Chain of DnaK M89A (P0A6Y8 whole entry M89A): as the sequence (P0A6Y8 whole entry R56A) above, with A56R, M89A counted along it

DnaK D233A = DnaK D233A (Escherichia coli, UniProt P0A6Y8, D233A); assay: GrpE-stimulation of DnaK control mutant D233A, ATPase assay; type: biochemical; conditions: identical to wild type
Chain of DnaK D233A (P0A6Y8 whole entry D233A): as the sequence (P0A6Y8 whole entry R56A) above, with A56R, D233A counted along it
Chain of DnaK D233A (P09372 whole entry, further chain): as the sequence (P09372 whole entry) above

DnaK [7] = molecular target: T3, DnaK; assay: Intrinsic tryptophan fluorescence of DnaK; type: binding
Method in brief: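 DnaK (5 μM) held in 25 mM HEPES, 10 mM KCl, 5 mM MgCl2, pH 7.5, with 1 mM ADP or ATP and test compound (e.g. 25 or 100 μM). Incubated 30 min at 37 °C in the dark. Excitation 290 nm; emission scanned 300–450 nm or read at 340 nm. Langmuir fit. Triplicate, three independent experiments.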

DnaK-DnaJ [8] = molecular target: T1, DnaK-DnaJ; assay: Fluorescence-quenching assay, binding of labeled DnaJ to DnaK; conditions: not statistically significant (p = 0.07)
[9] = DnaK 5 μM, 25 μM or 100 μM compound

T1 sequence (P0A6Y8 whole entry): as the sequence (P0A6Y8 whole entry) above

## O=c1c(O)c(-c2cc(O)c(O)c(O)c2)oc2cc(O)cc(O)c12 [Myr, myricetin]
DnaK-DnaJ [1]
  Inhibition of the DnaK-DnaJ combination (ATPase): only inhibitors of the DnaK-DnaJ combination

## CC(=O)O[C@H]1C[C@@H]2CC[C@@H]3[C@H](CC[C@@]4(C)[C@H]3C[C@H]([N+]3(C)CCCCC3)[C@@H]4OC(C)=O)[C@@]2(C)C[C@@H]1[N+]1(C)CCCCC1 [PaBr, pancuronium bromide]
DnaK-GrpE [2]
  Inhibition of the DnaK-GrpE combination (ATPase): only inhibitors of the DnaK-GrpE combination
Solubility
  Solubility: weakly soluble

## CCCc1nc2c(C)cc(-c3nc4ccccc4n3C)cc2n1Cc1ccc(-c2ccccc2C(=O)O)cc1 [Tel, telmisartan]
DnaK-DnaJ [1]
  Inhibition of the DnaK-DnaJ combination (ATPase): little activity
DnaK-GrpE [2]
  Inhibition of the DnaK-GrpE combination (ATPase): only inhibitors of the DnaK-GrpE combination
DnaK-GrpE [2]; wild type DnaK
  Fold increase in Km of GrpE stimulation, wild type DnaK: ~ 1.5 fold
DnaK [3]
  Activity against DnaK alone (intrinsic ATPase): little activity
DnaK-peptide
  Activity against DnaK-peptide substrate combination (ATPase): little activity
DnaK [4]
  Effect on apparent affinity of DnaK for FITC-HLA: no effect
DnaK [5]
  Competition with FAM-ATP for binding to DnaK: interfered with binding
DnaK [5]; reduced nucleotide affinity
  Effect on FAM-ATP binding, fold: 2 fold
DnaK-GrpE [6]
  Effect on physical interaction between DnaK and GrpE: no effect
DnaJ
  Kd: > 100 µM
GrpE
  Kd: > 100 µM
DnaK R56A
  Ability to block GrpE-stimulation of DnaK R56A: resistant
DnaK M89A
  Ability to block GrpE-stimulation of DnaK M89A: resistant
DnaK D233A
  Fold increase in Km of GrpE stimulation, DnaK D233A: ~ 1.5 fold

## COc1cc(C(=O)NS(=O)(=O)c2ccccc2C)ccc1Cc1cn(C)c2ccc(NC(=O)OC3CCCC3)cc12 [Zaf, zafirlukast]
DnaK-DnaJ [1]
  Inhibition of the DnaK-DnaJ combination (ATPase): only inhibitors of the DnaK-DnaJ combination
DnaK-GrpE [2]
  IC50: > 200 µM
  Inhibition of the DnaK-GrpE combination (ATPase): weak or no activity
DnaK [3]
  Activity against DnaK alone (intrinsic ATPase): weak or no activity
DnaK-peptide
  Activity against DnaK-peptide substrate combination (ATPase): has activity
DnaK [7]; Apparent affinity KD for ATP-bound DnaK, ATP-bound DnaK
  Kd: > 100 µM
DnaK [7]; Apparent affinity KD for DnaK in the presence of ADP, ADP 1 mM
  Kd: 52 ± 12 µM
DnaK [7]; [9]
  Decrease of tryptophan fluorescence intensity at 342 nm: ~ 25%
  Shift of tryptophan fluorescence peak: ~ 2 nm
DnaK [7]; p = 0.06, result in words
  Effect on Trp fluorescence in the ATP-bound states: no effect
DnaK [4]
  Effect on apparent affinity of DnaK for FITC-HLA: enhanced the apparent affinity
DnaK [5]
  Competition with FAM-ATP for binding to DnaK: unable to compete
DnaK-DnaJ [8]
  Weakening of binding of DnaJ to DnaK, fold: ~ 1.8 fold and ~ 2 fold
